Assay results reported in ChEMBL document CHEMBL4823251, “Structure-Based Exploration of Selectivity for ATM Inhibitors in Huntington's Disease” (J Med Chem, 2021).
In brackets after ≈: the same amount, converted by molar mass.

Experiments:
[1] = biological target: T1, Serine-protein kinase ATM (Homo sapiens, UniProt Q13315); experiment: Inhibition of full length recombinant FLAG-tagged human ATM assessed as decrease in p53 S15 phosphorylation using full length myc-tagged p53 as substrate incubated for 30 mins in presence of ATP by ELISA
Outline: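 Buffer was 25 mM HEPES pH 7.5 with MgCl₂, MnCl₂, Brij-35, glycerol, BSA and DTT (0.1% DMSO); reaction ran 30 min at 20 °C and was stopped with 70 mM EDTA. Product captured on anti-myc-coated plates and detected with anti-p53 pS15, HRP secondary and TMB, absorbance at 450 nm.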

[2] = biological target: T1, Serine-protein kinase ATM; experiment: Inhibition of ATM in human U2OS cells assessed as reduction in etoposide-stimulated KAP1 phosphorylation incubated for 60 mins by immunoreactivity assay; type: cell-based
Outline: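 U2OS cells plated overnight at 6k cells/well (37 °C, 5% CO₂), then treated with compound titrations (0.3% DMSO) plus 100 μM etoposide for 60 min. Cells fixed in cold methanol and stained for phospho-KAP1 and total KAP1 using IRDye secondaries on a LI-COR Odyssey. IC50 is the mean of at least two experiments.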

[3] = Kinetic solubility of the compound in pH 7.4 PBS buffer incubated for 2 hrs using orbital shaker by LC-UV mass spectrometry; type: physicochemical; conditions: read-out: Kinetic_solubility
Outline: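 Shaken on an orbital shaker for 2 h at room temperature, then filtered. Filtrate analysed by LC-UV with MS confirmation, calibrated against 200 μM and 10 μM DMSO dilutions.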

[4] = biological target: Phosphatidylinositol 3-kinase catalytic subunit type 3 (Homo sapiens, UniProt Q8NEB9); experiment: Inhibition of full length recombinant GST-tagged human VPS34 expressed in baculovirus expression system using PI/PS as substrate incubated for 60 mins in presence of ATP at Km concentration by luminescence assay
[5] = species: Homo sapiens; experiment: Selectivity ratio of Ki for full length recombinant GST-tagged VPS34 expressed in baculovirus expression system using PI/PS as substrate incubated for 60 mins in presence of ATP at Km concentration by luminescence assay to Ki for full length recombinant FLAG-tagged human ATM assessed as decrease in p53 S15 phosphorylation using full length myc-tagged p53 as substrate incubated for 30 mins in presence of ATP by ELISA
Outline: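 ADP-Glo luminescence read-out. ATM reaction: 0.75 nM enzyme, 25 nM myc-p53, 10 μM ATP, 30 min at 20 °C, p53 S15 phosphorylation by ELISA. Ki values are means of at least two experiments.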

Sequence of Phosphatidylinositol 3-kinase catalytic subunit type 3 (Q8NEB9 whole entry): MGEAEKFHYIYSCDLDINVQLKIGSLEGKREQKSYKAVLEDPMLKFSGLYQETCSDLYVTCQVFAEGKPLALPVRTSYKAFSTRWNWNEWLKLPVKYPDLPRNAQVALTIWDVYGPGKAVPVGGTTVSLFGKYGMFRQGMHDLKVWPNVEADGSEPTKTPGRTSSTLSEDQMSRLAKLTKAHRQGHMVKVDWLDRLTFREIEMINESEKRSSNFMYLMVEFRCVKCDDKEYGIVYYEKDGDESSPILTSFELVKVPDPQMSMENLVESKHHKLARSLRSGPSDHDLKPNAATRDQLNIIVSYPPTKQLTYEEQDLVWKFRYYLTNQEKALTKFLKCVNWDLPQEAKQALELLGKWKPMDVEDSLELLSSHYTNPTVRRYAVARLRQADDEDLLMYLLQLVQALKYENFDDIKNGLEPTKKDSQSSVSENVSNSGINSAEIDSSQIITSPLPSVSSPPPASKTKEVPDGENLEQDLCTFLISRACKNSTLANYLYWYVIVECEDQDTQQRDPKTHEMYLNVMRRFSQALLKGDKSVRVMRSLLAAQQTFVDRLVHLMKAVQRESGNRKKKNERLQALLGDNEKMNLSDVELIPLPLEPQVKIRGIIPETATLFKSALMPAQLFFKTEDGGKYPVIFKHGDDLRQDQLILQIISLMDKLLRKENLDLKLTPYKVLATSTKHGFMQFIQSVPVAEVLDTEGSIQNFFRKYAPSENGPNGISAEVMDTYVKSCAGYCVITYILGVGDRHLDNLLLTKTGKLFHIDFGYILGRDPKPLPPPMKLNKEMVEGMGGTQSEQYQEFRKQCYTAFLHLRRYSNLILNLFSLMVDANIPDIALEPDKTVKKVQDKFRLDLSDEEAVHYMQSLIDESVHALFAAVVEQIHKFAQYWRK
T1 sequence (Q13315 whole entry): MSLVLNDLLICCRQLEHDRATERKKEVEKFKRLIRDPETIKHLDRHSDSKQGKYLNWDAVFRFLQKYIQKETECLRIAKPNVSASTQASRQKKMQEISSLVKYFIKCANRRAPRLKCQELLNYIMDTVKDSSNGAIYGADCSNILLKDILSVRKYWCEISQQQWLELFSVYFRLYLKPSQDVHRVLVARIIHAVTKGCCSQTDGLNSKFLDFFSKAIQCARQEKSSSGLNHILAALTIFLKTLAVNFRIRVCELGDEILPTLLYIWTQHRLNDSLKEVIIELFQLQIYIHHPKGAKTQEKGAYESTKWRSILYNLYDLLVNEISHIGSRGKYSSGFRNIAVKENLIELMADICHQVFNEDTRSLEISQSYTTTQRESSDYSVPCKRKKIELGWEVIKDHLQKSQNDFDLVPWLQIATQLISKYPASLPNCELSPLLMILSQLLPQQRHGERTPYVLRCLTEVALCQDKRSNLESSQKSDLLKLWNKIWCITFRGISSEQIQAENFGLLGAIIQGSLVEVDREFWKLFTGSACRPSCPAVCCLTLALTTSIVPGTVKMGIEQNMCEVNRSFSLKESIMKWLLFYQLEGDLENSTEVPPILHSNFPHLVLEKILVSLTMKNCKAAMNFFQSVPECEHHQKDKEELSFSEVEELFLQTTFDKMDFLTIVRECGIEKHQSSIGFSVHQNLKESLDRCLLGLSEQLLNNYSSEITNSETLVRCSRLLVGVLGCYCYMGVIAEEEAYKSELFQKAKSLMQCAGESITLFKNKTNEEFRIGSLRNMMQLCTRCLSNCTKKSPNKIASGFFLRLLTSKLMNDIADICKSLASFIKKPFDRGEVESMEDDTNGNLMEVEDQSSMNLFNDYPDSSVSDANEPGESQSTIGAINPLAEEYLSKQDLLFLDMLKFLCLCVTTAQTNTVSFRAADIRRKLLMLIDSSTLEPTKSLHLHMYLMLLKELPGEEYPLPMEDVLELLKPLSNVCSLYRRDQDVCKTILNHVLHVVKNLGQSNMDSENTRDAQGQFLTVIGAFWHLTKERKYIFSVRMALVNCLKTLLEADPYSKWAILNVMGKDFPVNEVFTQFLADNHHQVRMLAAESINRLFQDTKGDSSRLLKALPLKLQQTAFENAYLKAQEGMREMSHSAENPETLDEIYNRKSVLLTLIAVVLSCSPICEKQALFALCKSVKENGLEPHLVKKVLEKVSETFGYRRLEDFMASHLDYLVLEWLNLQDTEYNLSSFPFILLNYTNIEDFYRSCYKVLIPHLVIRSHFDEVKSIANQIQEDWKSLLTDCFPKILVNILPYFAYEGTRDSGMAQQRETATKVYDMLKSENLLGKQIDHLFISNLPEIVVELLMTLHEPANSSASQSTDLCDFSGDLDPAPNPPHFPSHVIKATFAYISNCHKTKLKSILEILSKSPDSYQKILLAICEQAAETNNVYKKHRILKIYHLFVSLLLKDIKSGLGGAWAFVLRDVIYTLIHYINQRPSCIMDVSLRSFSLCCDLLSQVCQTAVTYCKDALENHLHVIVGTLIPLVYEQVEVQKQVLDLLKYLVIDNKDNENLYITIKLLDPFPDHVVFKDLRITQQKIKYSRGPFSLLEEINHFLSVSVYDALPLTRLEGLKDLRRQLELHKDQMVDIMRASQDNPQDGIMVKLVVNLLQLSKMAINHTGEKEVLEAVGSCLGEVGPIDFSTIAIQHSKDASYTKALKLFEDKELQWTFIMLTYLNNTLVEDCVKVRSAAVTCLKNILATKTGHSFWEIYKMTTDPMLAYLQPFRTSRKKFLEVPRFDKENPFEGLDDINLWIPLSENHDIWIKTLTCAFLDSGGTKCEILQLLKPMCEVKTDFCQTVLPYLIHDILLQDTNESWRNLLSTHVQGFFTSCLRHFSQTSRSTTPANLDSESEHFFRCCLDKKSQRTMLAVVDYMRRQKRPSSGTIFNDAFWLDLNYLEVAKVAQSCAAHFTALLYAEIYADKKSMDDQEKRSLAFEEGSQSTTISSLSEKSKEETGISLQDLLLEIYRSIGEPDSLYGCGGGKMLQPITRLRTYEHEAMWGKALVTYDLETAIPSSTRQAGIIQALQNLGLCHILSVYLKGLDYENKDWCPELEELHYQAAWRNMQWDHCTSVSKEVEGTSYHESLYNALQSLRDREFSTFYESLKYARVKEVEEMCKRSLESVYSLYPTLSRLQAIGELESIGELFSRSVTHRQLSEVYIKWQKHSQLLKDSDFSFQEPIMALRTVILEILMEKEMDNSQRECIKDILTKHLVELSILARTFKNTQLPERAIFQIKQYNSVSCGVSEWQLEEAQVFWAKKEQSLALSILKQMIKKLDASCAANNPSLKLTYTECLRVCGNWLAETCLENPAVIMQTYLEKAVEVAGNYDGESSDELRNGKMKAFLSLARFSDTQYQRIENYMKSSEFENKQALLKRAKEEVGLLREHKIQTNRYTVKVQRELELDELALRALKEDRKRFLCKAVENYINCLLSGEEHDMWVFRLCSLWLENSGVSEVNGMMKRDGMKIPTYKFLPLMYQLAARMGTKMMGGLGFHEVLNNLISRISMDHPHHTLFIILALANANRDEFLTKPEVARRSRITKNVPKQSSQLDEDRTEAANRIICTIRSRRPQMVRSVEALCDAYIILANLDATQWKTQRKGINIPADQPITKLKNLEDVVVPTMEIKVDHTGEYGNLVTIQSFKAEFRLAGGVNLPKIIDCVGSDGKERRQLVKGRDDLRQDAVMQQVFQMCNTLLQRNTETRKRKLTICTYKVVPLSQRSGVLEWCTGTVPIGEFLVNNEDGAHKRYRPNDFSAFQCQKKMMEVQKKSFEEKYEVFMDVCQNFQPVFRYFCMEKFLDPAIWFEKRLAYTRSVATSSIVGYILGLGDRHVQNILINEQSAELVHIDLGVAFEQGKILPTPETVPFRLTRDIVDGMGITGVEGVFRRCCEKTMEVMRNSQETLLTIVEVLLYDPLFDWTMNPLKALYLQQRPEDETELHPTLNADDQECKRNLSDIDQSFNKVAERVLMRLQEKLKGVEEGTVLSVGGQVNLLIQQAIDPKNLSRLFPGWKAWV

Structure (SMILES) | Ki [1] [µM] | IC50 [2] [µM] | solubility kinetic at 2 h [3] [µg/mL] | Ki [4] [µM] | Ratio Ki [5]
C[C@@H]1CN(c2cc(N3CCCCC[C@@H]3Cc3ccccc3)[nH]c(=O)c2)CCO1 | 0.001 | 1.6 | 70 (≈ 183 µM) | 1.8 | 200
COc1ccc2c(c1)Cc1cccc(-c3cc(N4CCOCC4)cc(=O)n3C)c1S2 | > 1.2 | > 30 | 10 (≈ 23.8 µM) | 0.91 | > 1
COc1ccc2c(c1)Cc1cccc(-c3cc(O)nc(N4CCOCC4)n3)c1S2 | 0.025 | 6.7 | 4 (≈ 9.82 µM) | 0.035 | 1
COc1ccc2c(c1)Cc1cccc(-c3cc(N4CCOCC4)cc(OC)n3)c1S2 | > 1.6 | > 30 | < 2 | > 5 | > 3
COc1ccc2c(c1)Cc1cccc(-c3cc(N4CCOCC4)cc(=O)[nH]3)c1S2 | 0.004 | 0.88 | 14 (≈ 34.4 µM) | 0.13 | 33
O=c1cc(N2CCOCC2)cc(N2CCC(Cc3ccccc3)C2)[nH]1 (stereo not given) | > 1.2 | > 30 | 5 (≈ 14.7 µM) | – | –
COc1ccc2c(c1)Cc1cccc(-c3cc(=O)cc(N4CCOCC4)[nH]3)c1S2 | 0.11 | > 30 | 3 (≈ 7.38 µM) | – | –
Oc1cc(N2CCC[C@@H]2Cc2ccccc2)nc(N2CCOCC2)n1 | 0.087 | > 30 | 59 (≈ 173 µM) | 0.27 | 3
COc1ccc2c(c1)Cc1cccc(-c3nc(O)cc(N4CCOCC4)n3)c1S2 | > 1.6 | > 30 | 2 (≈ 4.91 µM) | > 5 | –
COc1ccc2c(c1)Cc1cccc(-c3cc(N4CCOCC4)nc(O)n3)c1S2 | 0.16 | > 30 | < 2 | 3.3 | 21
COc1ccc2c(c1)Cc1cccc(-c3cc(N4CCOCC4)[nH]c(=O)c3)c1S2 | > 1 | > 30 | – | – | –

Now from value to compound:

Ki [1] [µM] | IC50 [2] [µM] | solubility kinetic at 2 h [3] [µg/mL] | Ki [4] [µM] | Ratio Ki [5] | Structure (SMILES)
0.0006 | – | < 2 | 0.005 | 8 | O=c1cc(N2CCOCC2)nc(N2C[C@@H]3C[C@@H]3[C@@H]2Cc2ccccc2)[nH]1
– | – | 62 (≈ 170 µM) | > 5 | – | C[C@@H]1CN(c2cc(N3C[C@H]4C[C@H]4[C@@H]3Cc3ccccc3)[nH]c(=O)c2)CCO1
0.002 | – | 48 (≈ 131 µM) | 0.88 | 490 | C[C@@H]1CN(c2cc(=O)[nH]c(N3C[C@H]4C[C@H]4[C@@H]3Cc3ccccc3)n2)CCO1
> 0.9 | > 30 | > 55 | 0.63 | > 1 | O=c1cc(N2CCOCC2)cc(N2CCC[C@H]2Cc2ccccc2)[nH]1
0.0009 | – | < 2 | 1.5 | 1700 | C[C@@H]1CN(c2cc(=O)[nH]c(N3C[C@@H]4C[C@@H]4[C@@H]3Cc3ccccc3)n2)CCO1
0.0002 | 0.13 | 54 (≈ 153 µM) | 0.021 | 105 | O=c1cc(N2CCOCC2)nc(N2C[C@H]3C[C@H]3[C@@H]2Cc2ccccc2)[nH]1
0.001 | – | 11 (≈ 28.8 µM) | 0.84 | 840 | C[C@@H]1CN(c2cc(=O)[nH]c(N3CCCCC[C@@H]3Cc3ccccc3)n2)CCO1
0.03 | 4 | > 68 | 0.049 | 2 | O=c1cc(N2CCOCC2)cc(N2CCCC2Cc2ccccc2)[nH]1 (racemic)
